Results: ChEMBL document CHEMBL3525979, “Combined contributions of impaired hepatic CYP2C11 and intestinal breast cancer resistance protein activities and expression to increased oral glibenclamide exposure in rats with streptozotocin-induced diabetes mellitus” (Drug Metab Dispos, 2012)

Key:
[1] = AUC (0 to t) in Sprague-Dawley rat model of streptozotocin-induced diabetes mellitus at 10 mg/kg, po by HPLC method; type: ADME, organism-based; design: dose 10 mg/kg, route oral; conditions: in vivo
How it was run: (§1)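 Sprague-Dawley rats: diabetes induced by STZ 65 mg/kg i.p. in citrate buffer pH 4.5 (fasting glucose >11.1 mM at day 7). Insulin group received protamine zinc insulin 5 U/kg s.c. twice daily for 4 weeks. On day 35, overnight-fasted rats got GLB 10 mg/kg orally in 0.5% CMC-Na. Plasma GLB measured by HPLC with fluorescence detection (ex 308/em 360 nm). Non-compartmental analysis; n=6-7.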

Liver microsome [2] = test: Apparent hepatic clearance in normal Sprague-Dawley rat liver microsomes assessed per mg protein at 4 uM after 60 mins; type: ADME; conditions: 1 h
How it was run: (§2)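 Liver microsomes (0.5 mg/mL protein) from control, STZ-diabetic or insulin-treated diabetic rats, 0.01 M phosphate buffer pH 7.4, 4 μM GLB (methanol <1%); 5 min preincubation at 37 °C, started with NADPH regenerating system. Stopped with 1 M HCl at 0, 5, 15, 30, 45, 60 min. GLB depletion measured by HPLC-fluorescence. AUC by linear trapezoid; Clapp = initial dose/AUC0-t; t1/2 = 0.693/terminal slope. Triplicate incubations; 4-5 rats.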

Liver microsome [3] = test: Drug metabolism in insulin treated streptozotocin-induced diabetes mellitus Sprague-Dawley rat liver microsomes assessed as compound level at 4 uM after 60 mins (reference value: 2.06 +/- 0.27 ug/ml); type: ADME; conditions: 1 h
[4] = Tmax in normal Sprague-Dawley rat at 10 mg/kg, po by HPLC method; type: ADME, organism-based; design: dose 10 mg/kg, route oral; conditions: in vivo
How it was run: (§3)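 Rats given STZ 65 mg/kg i.p. in citrate buffer pH 4.5 (controls got buffer); diabetic if fasting glucose >11.1 mM at day 7; insulin group got protamine zinc insulin 5 U/kg s.c. twice daily for 4 weeks. On day 35, overnight-fasted rats dosed orally with 10 mg/kg in 0.5% CMC-Na; plasma by ethyl acetate extraction, HPLC fluorescence (ex 308/em 360 nm); non-compartmental analysis; n=6-7, mean ± S.D.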

[5] = Drug excretion in feces of Sprague-Dawley rat model of streptozotocin-induced diabetes mellitus at 10 mg/kg, po by HPLC method; type: ADME, organism-based; design: dose 10 mg/kg, route oral; conditions: faeces, read-out: Drug excretion
How it was run: (§4)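 STZ-diabetic (65 mg/kg i.p.), insulin-treated or control rats were dosed with GLB 10 mg/kg orally on day 35 after overnight fast. Urine and feces were collected in metabolic cages at 6-h intervals to 36 h. For bile, the common bile duct was cannulated under pentobarbital and bile collected to 12 h. GLB measured by HPLC-fluorescence and expressed as % of dose.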

Jejunum [6] = test: Drug absorption in normal Sprague-Dawley rat jejunum assessed as 200 uM BCRP inhibitor novobiocin-mediated increase in apparent effective permeability at 10 ug/ml measured at 90 mins of perfusion; type: ADME, tissue-based; design: scale not given: the % may be the effect or the level left; conditions: 1.5 h
How it was run: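 Normal rats underwent in situ single-pass jejunal perfusion: saline preperfusion at 0.2 mL/min, 37 °C, for 20 min, then K-H buffer with GLB 10 μg/mL with or without novobiocin 50 or 200 μM. Effluent was collected every 15 min. Peff (cm/min) was calculated from GLB loss and the absorptive area of the segment; n=5.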

[7] = Terminal elimination half life in insulin treated Sprague-Dawley rat model of streptozotocin-induced diabetes mellitus at 10 mg/kg, po by HPLC method; type: ADME, organism-based; design: dose 10 mg/kg, route oral; conditions: in vivo, read-out: beta t1/2 (converted); how it was run: as §3
Liver microsome [8] = test: Apparent hepatic clearance in insulin treated streptozotocin-induced diabetes mellitus Sprague-Dawley rat liver microsomes assessed per mg protein at 4 uM after 60 mins; type: ADME; conditions: 1 h; how it was run: as §2
Liver microsome [9] = test: Drug metabolism in streptozotocin-induced diabetes mellitus Sprague-Dawley rat liver microsomes assessed as compound level at 4 uM after 60 mins (reference value: 2.0 +/- 0.13 ug/ml); type: ADME; conditions: 1 h
[10] = Drug excretion in bile of insulin treated Sprague-Dawley rat model of streptozotocin-induced diabetes mellitus at 10 mg/kg, po by HPLC method; type: ADME, organism-based; design: dose 10 mg/kg, route oral; conditions: read-out: Drug excretion; how it was run: as §4
[11] = Drug excretion in normal Sprague-Dawley rat feces at 10 mg/kg, po by HPLC method; type: ADME, organism-based; design: dose 10 mg/kg, route oral; conditions: faeces, read-out: Drug excretion; how it was run: as §4
[12] = AUC (0 to infinity) in normal Sprague-Dawley rat at 10 mg/kg, po by HPLC method; type: ADME, organism-based; design: time infinity, dose 10 mg/kg, route oral; conditions: plasma; how it was run: as §1
[13] = Drug excretion in normal Sprague-Dawley rat urine at 10 mg/kg, po by HPLC method; type: ADME, organism-based; design: dose 10 mg/kg, route oral; conditions: read-out: Drug excretion; how it was run: as §4
[14] = Terminal elimination half life in Sprague-Dawley rat model of streptozotocin-induced diabetes mellitus at 10 mg/kg, po by HPLC method; type: ADME, organism-based; design: dose 10 mg/kg, route oral; conditions: in vivo, read-out: beta t1/2 (converted); how it was run: as §3
Jejunum [15] = test: Drug absorption in streptozotocin-induced diabetes mellitus Sprague-Dawley rat jejunum at 10 ug/ml after 30 mins of in situ single-pass perfusion relative to normal rat; type: ADME, tissue-based; conditions: in vivo, 0.5 h
How it was run: (§5)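 In situ single-pass jejunal perfusion in anaesthetized control and STZ-diabetic rats. The segment was preperfused with 0.9% saline at 0.2 mL/min, 37 °C, for 20 min, then perfused with K-H buffer containing GLB 10 μg/mL. Effluent was collected at 15-min intervals after a 30-min steady state. Cumulative absorption was calculated from GLB loss (HPLC); n=5.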

[16] = AUC (0 to 60 mins) in streptozotocin-induced diabetes mellitus Sprague-Dawley rat liver microsomes at 4 uM after 60 mins; type: ADME; design: dose 4 uM, time < 1 hr; how it was run: as §2
[17] = Apparent oral volume of distribution in normal Sprague-Dawley rat at 10 mg/kg, po by HPLC method; type: ADME, organism-based; design: dose 10 mg/kg, route oral; conditions: in vivo; how it was run: as §1
[18] = Oral clearance in insulin treated Sprague-Dawley rat model of streptozotocin-induced diabetes mellitus at 10 mg/kg, po by HPLC method; type: ADME, organism-based; design: dose 10 mg/kg, route oral; conditions: in vivo; how it was run: as §3
[19] = Drug excretion in bile of Sprague-Dawley rat model of streptozotocin-induced diabetes mellitus at 10 mg/kg, po by HPLC method; type: ADME, organism-based; design: dose 10 mg/kg, route oral; conditions: read-out: Drug excretion; how it was run: as §4
Jejunum [20] = test: Drug absorption in streptozotocin-induced diabetes mellitus Sprague-Dawley rat jejunum at 10 ug/ml after 120 mins of in situ single-pass perfusion relative to normal rat; type: ADME, tissue-based; conditions: in vivo, 2 h; how it was run: as §5
[21] = AUC (0 to infinity) in Sprague-Dawley rat model of streptozotocin-induced diabetes mellitus at 10 mg/kg, po by HPLC method; type: ADME, organism-based; design: time infinity, dose 10 mg/kg, route oral; conditions: in vivo; how it was run: as §1
[22] = Apparent oral volume of distribution in insulin treated Sprague-Dawley rat model of streptozotocin-induced diabetes mellitus at 10 mg/kg, po by HPLC method; type: ADME, organism-based; design: dose 10 mg/kg, route oral; conditions: in vivo; how it was run: as §1
[23] = Cmax in insulin treated Sprague-Dawley rat model of streptozotocin-induced diabetes mellitus at 10 mg/kg, po by HPLC method; type: ADME, organism-based; design: dose 10 mg/kg, route oral; conditions: in vivo; how it was run: as §1
Liver microsome [24] = test: Drug metabolism in normal Sprague-Dawley rat liver microsomes assessed as compound level at 4 uM after 60 mins (reference value: 2.06 +/- 0.12 ug/ml); type: ADME; conditions: 1 h
[25] = Cmax in Sprague-Dawley rat model of streptozotocin-induced diabetes mellitus at 10 mg/kg, po by HPLC method; type: ADME, organism-based; design: dose 10 mg/kg, route oral; conditions: in vivo; how it was run: as §1

AUC(0-t) [1]: 13300 ng·h/mL
CLH(app) (Liver microsome [2]): 205 µL/min/mg
Drug uptake (Liver microsome [3]): 0.09 µg/mL
Tmax [4]: 1.5 h
dose excreted [5]: 40%
Activity (Jejunum [6]): 32%
half-life [7]: 8.18 h
CLH(app) (Liver microsome [8]): 176 µL/min/mg
Drug uptake (Liver microsome [9]): 0.52 µg/mL
dose excreted [10]: 0.018%
dose excreted [11]: 72%
AUC(0-inf) [12]: 2610 ng·h/mL
dose excreted [13]: 0.0042%
half-life [14]: 5.11 h
Drug absorption (Jejunum [15]): 35%
AUC(0-t) at 1 h, 4 µM [16]: 916 ng·h/mL
Vd/F [17]: 25.7 L/kg
CL/F [18]: 66.3 mL/min/kg
dose excreted [19]: 0.097%
Drug absorption (Jejunum [20]): 42%
AUC(0-inf) [21]: 15200 ng·h/mL
Vd/F [22]: 36.8 L/kg
Cmax [23]: 250 ng/mL
Drug uptake (Liver microsome [24]): 0.07 µg/mL
Cmax [25]: 1250 ng/mL
SMILES: COc1ccc(Cl)cc1C(=O)NCCc1ccc(S(=O)(=O)NC(=O)NC2CCCCC2)cc1 [GLYBURIDE]
